Screening data deposited in PubChem by Sanford-Burnham Center for Chemical Genomics.
HKDC1 inh: HKDC1 hexokinase inhibitors, primary screen, biochemical, fluorescence, uHTS; 340,000 tested, 0.16% active; Q2TB90; recombinant HKDC1, G6PDH/diaphorase resazurin coupled fluorescence; inhibition, % at 20 µM;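 active means inhibition above about 35% when tested at 20 µM, limit read from the data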;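 further: plate controls were DMSO wells with enzyme for no effect and DMSO wells lacking enzyme for full effect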
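Assay system: recombinant HKDC1 hexokinase; detection: coupled resazurin fluorescence, excitation 525 nm, emission 613 nm; benchmarks: DMSO-plus-enzyme-mix negative control, buffer-substituted positive control; compound dosing: single 20 µM dose; schedule: 90 min at room temperature in dark; also added: glucose plus 1 mM ATP as hexokinase substrates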
A3G deaminase: APOBEC3G DNA deaminase inhibitors, primary screen, biochemical, fluorescence, single-stranded DNA substrate, uHTS; DNA dC->dU-editing enzyme APOBEC-3G (Homo sapiens), Q9HC16; AID 493012, 2011; 330,000 tested, 0.28% active; inhibition, % at 20 µM; recombinant A3G, ssDNA deamination FAM/TAMRA fluorescence;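 active means inhibition of at least 40% at 20 µM, with no more than 30% in the related APOBEC3A deaminase screen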;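 further: plate controls were DMSO wells with A3G for no effect and wells lacking A3G enzyme for full effect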
Target sequence (Q9HC16 whole entry, looked up): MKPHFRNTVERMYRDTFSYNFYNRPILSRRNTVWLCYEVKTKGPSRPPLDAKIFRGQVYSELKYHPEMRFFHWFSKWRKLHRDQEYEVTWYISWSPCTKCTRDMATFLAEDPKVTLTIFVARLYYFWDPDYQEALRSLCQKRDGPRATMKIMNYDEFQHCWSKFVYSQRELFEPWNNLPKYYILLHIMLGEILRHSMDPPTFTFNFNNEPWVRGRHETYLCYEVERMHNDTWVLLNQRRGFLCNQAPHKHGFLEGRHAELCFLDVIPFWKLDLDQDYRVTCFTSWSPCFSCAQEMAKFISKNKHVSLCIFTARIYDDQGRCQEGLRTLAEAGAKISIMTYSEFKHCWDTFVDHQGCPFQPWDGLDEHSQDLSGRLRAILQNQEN
A3A deaminase: APOBEC3A ssDNA deaminase inhibitors, primary screen, selectivity assay for APOBEC3G inhibitor project, biochemical, FAM/TAMRA oligo cleavage fluorescence; DNA dC->dU-editing enzyme APOBEC-3A (Homo sapiens), P31941; recombinant A3A, FAM/TAMRA ssDNA deamination fluorescence; inhibition, % at 20 µM; 330,000 tested, 0.41% active; AID 493011, 2011;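 active means at least 40% inhibition at 20 µM here, with at most 30% in a related deaminase screen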;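 further: plate controls were A3A with DMSO for no effect and wells lacking A3A enzyme for full effect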
PfG6PD inh: PfG6PD enzyme inhibitors, primary screen, biochemical, fluorescence intensity, uHTS. glucose-6-phosphate dehydrogenase-6-phosphogluconolactonase (Plasmodium falciparum 3D7). PfGluPho enzyme, NADPH resazurin-diaphorase fluorescence. inhibition, % at 20 µM. 350,000 tested, 0.78% active;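 active means inhibition reaching at least a set limit at 20 µM in the primary screen, cut at about 59% in these data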;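 further: 0% = DMSO wells with substrate and 100% = DMSO wells lacking glucose-6-phosphate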
iPSC survival up: enhancers of single-cell hiPSC survival, primary screen, ATPlite luminescence | 100% = ROCK inhibitor wells, 0% = DMSO | survival enhancement, % at 20 µM | 360,000 tested, 0.044% active | AID 602274, 2012; in the data active means survival enhancement above about 18%;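 further: cells exposed to compounds for 16 hours before the ATP read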
APOBEC3G confirm: APOBEC3G deaminase inhibitor retest, confirmation, biochemical, fluorescence, single-stranded DNA substrate, single concentration | shares compounds with A3G deaminase | recombinant A3G ssDNA deaminase, UDG/FAM-TAMRA fluorescence | inhibition, % at 20 µM | 890 tested, 72% active;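 active means inhibition reaching a set limit in any replicate at 20 µM, the limit being 80% of the first screen's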
UDG ctr A3G: E. coli UDG inhibitors, confirmation, counter-screen for APOBEC3G inhibitor project, biochemical, single concentration, fluorescence, FAM/TAMRA oligo; shares compounds with A3G deaminase; UDG counterscreen; inhibition, % at 20 µM; 710 tested, under 10 active; AID 504715, 2011;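 active means compounds giving 40% or more inhibition at 20 µM in any one of the three replicates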;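 further: plate controls were DMSO wells with UDG and oligo for no effect and DMSO wells lacking both for full effect; inhibitors lower the FAM signal released by uracil excision and alkaline cleavage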
Target sequence (P12295 whole entry, looked up): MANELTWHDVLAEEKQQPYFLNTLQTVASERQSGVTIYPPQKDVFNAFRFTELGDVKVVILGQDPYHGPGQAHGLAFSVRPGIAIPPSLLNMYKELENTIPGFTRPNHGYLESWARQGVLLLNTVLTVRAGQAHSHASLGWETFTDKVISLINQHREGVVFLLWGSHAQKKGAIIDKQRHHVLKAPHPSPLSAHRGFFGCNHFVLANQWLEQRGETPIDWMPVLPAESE
* hit, by the source's call; / = no result given. Shown are actives, neighbours in structure and some others; about 1.4% of the full set was active somewhere.

SMILES	HKDC1 inh	A3G deaminase	A3A deaminase	PfG6PD inh	iPSC survival up	APOBEC3G confirm	UDG ctr A3G
CCc1c(C)c(C#N)c2nc3ccccc3n2c1NCCN(C)C	-10.8	-7.2	0.2	-0.4	0.4	/	/
Cc1ccc(NC2Sc3ccccc3NC2=O)cc1 (stereo not drawn)	12.8	51.5*	-3.8	56.7	-1.2	20.8	-1.4
C=CCNc1ncnc2c1cnn2-c1cccc(C)c1	2.1	-6.8	-0.7	19.2	-1.0	/	/
CCN(CC)S(=O)(=O)c1ccc2c(c1)nc(SCC(=O)N1CCOCC1)n2-c1ccccc1OC	6.5	43.8*	6.8	1.5	-0.8	-0.3	/
O=C(Cc1ccccc1)Nn1c(-c2ccccc2)nc2ccccc2c1=O	0.9	3.2	0.0	-8.7	1.9	/	/
N#CC(c1nc2ccccc2nc1N1CCCC1)S(=O)(=O)c1cccs1 (stereo not drawn)	2.1	51.1*	-2.2	41.2	0.3	5.1	0.1
C/C(=N\NC(=O)c1cccc(N/N=C(\C)c2cc(O)ccc2O)c1)c1cc(O)ccc1O	-8.3	44.7*	-1.0	25.8	-0.2	11.9	3.7
O=C(Nc1nnc(COc2ccc(Cl)cc2)s1)C1CCCO1 (stereo not drawn)	-0.8	45.1*	-0.2	53.6	-1.8	20.8*	-2.1
CCc1cccc(C)c1NC(=S)NCc1ccc2c(c1)cc(C)n2C	-2.5	40.4*	-3.2	10.0	-1.9	-1.4	2.0
CCOC(=O)c1c(NC(=O)CCC(=O)O)sc2c1CCCCC2	-5.4	40.4*	0.7	44.6	-0.1	23.5	/
CC(=O)c1ccc(N2CCN(C(=O)Nc3cccc(F)c3)CC2)cc1	19.0	-3.0	2.2	-14.8	0.1	/	/
COc1cc(-c2nc(C(=O)NCC3CCCO3)cc3c2[nH]c2ccccc23)cc(OC)c1OC (stereo not drawn)	-0.3	-7.6	-4.5	33.4	-1.8	/	/
C/C=C/c1ccc2c(c1)O[C@@H](CN(C)C(=O)c1ccc(F)cc1)[C@@H](C)CN([C@H](C)CO)S2(=O)=O	/	/	/	22.2	-1.1	/	/
O=C(Nc1nnc(S(=O)(=O)N2CCCCCC2)s1)c1ccccc1Br	1.5	0.3	-2.4	2.7	-2.3	/	/
CC1(C)Cc2c(sc3ncn4c(=S)[nH]nc4c23)CO1	-1.8	41.6*	0.1	49.2	-0.4	74.0*	-3.0
CC(C)(C)c1ccc(NC(=O)COC(=O)C2CCCC2)cc1	0.2	-5.1	-3.0	20.2	0.5	/	/
CNc1cnc(-c2ccc(F)c(F)c2F)cn1	/	/	/	/	3.5	/	/
CS(=O)(=O)C1=NN2C(=N)/C(=C\c3ccc(OC(=O)c4ccco4)cc3)C(=O)N=C2S1	13.9	62.1*	-0.3	-17.4	1.1	-1.0	-6.3
O=[N+]([O-])c1ccc(N2CCN(C(=S)c3cccc([N+](=O)[O-])c3)CC2)cc1	-15.7	65.7*	1.3	68.2*	-0.4	69.9*	-1.8
CCOC(=O)c1c(-c2cc(OC)c(OC)c(OC)c2)csc1NC(=O)c1ccccc1	/	/	/	21.9	1.2	/	/
Cc1c(Cl)cccc1NC(=S)NNS(=O)(=O)c1ccc([N+](=O)[O-])cc1	4.3	-7.0	-2.4	2.0	-0.3	/	/
COc1ccccc1N(CC(=O)NCCSc1ccccn1)S(=O)(=O)c1ccccc1	-0.5	-7.8	-4.0	11.0	-0.3	/	/
CC(=O)c1cccc(-c2ccnc3c2CC(C(=O)Nc2ccc(F)c(Cl)c2)O3)c1 (stereo not drawn)	/	/	/	/	-3.9	/	/
Cc1cc(-c2n[nH]c(=S)n2/N=C/c2ccc(C)o2)n[nH]1	-3.5	40.4*	-4.7	25.8	-0.4	84.0*	-5.0
CCn1c(SCC(=O)Nc2ccc(OC)c(OC)c2)nnc1-c1ccco1	-2.6	43.2*	-3.6	6.9	0.1	-4.9	-4.2
SMILES	HKDC1 inh	A3G deaminase	A3A deaminase	PfG6PD inh	iPSC survival up	APOBEC3G confirm	UDG ctr A3G
CCC(CC)c1nnc(NC(=O)COc2ccc3c(c2)OCO3)s1	-2.3	45.1*	3.0	48.1	0.6	47.1*	-0.1
Cc1ccc([C@@H]2[C@@H]3C(=O)N(C)C(=O)[C@@H]3[C@]3(Cc4ccccc4)C(=O)N(Cc4ccccn4)CC(=O)N23)o1	-3.8	-11.9	-2.3	6.1	-0.9	/	/
Cc1ccc(S(=O)(=O)Nc2ccc(N3CCOCC3)cc2)cc1	-2.6	2.2	1.7	9.9	0.1	/	/
Oc1cccc2cc3cccc(O)c3c(O)c12	-1.3	55.0*	13.3	-19.8	-0.4	61.8*	-1.7
COc1ccccc1-c1n[nH]c(=S)n1-c1ccccc1	3.4	40.2*	0.7	40.5	-2.6	68.6*	-2.9
COc1ccc(/C=N/n2c(-c3cc(C)[nH]n3)n[nH]c2=S)cc1OC	-6.8	42.6*	-1.2	27.6	-0.2	62.8*	0.1
C=CCOc1c(Cl)cc(CNc2ccc(C)c(Cl)c2)cc1OC	/	-2.5	0.3	/	/	/	/
C/C(Cn1nnc([N+](=O)[O-])n1)=N\NC(=O)c1ccccc1Cl	-2.4	-2.9	-1.0	55.7	-0.4	/	/
CC1=C(C(=O)O)CC(S(=O)(=O)O)C1(C)C (stereo not drawn)	-2.8	/	/	13.0	-1.3	/	/
Cc1c(CN(C)C(=O)C2CCC(=O)N(Cc3ccccc3F)C2)[nH]c2ccccc12 (stereo not drawn)	/	/	/	-10.8	1.3	/	/
CCOC(=O)C1CCCN(C(=O)Cn2nc(C)c3c(C)n(-c4ccccc4)nc3c2=O)C1 (stereo not drawn)	2.2	-0.9	-3.4	-11.4	-0.6	/	/
O=C(NCCCc1ccccc1)[C@@H]1Cc2ccccc2CN1	1.5	61.7*	-6.4	-11.6	1.5	20.0*	4.5
CC(/C=N/n1c(-c2cc(C)[nH]n2)n[nH]c1=S)=C\c1ccccc1	15.9	44.4*	2.0	30.4	1.0	25.9	/
CCOc1ccccc1N1C(=O)CC(Sc2n[nH]c(-c3ccccc3)n2)C1=O (stereo not drawn)	-11.1	58.2*	-1.6	28.9	1.4	66.2*	0.1
CC(C)(C)C1CCC2(CC1)NC(=S)N(c1ccccc1)N2 (stereo not drawn)	-1.1	48.9*	-1.1	3.1	-2.8	-9.3	-1.4
O=S(=O)(c1ccc(-c2ccon2)s1)N1CCN(c2ccccn2)CC1	-5.1	-8.8	-2.4	3.4	0.1	/	/
CCOC(=O)C1=C(C)N(c2ccccc2)C(=O)/C1=C\c1ccc(O)c(OC)c1	11.9	66.0*	4.8	33.9	0.7	3.4	/
Cn1nccc1C(=O)N1CCN(c2cccc(C(F)(F)F)c2)CC1	-3.0	8.4	3.3	0.6	-0.6	/	/
